Measurements of several laboratories.
Lines come from different studies, so protocols differ. In brackets after ≈: the same amount, converted by molar mass.

| Structure (SMILES) | test | test system | setting | measurement | result |
| --- | --- | --- | --- | --- | --- |
| O=C(Nc1ccc(OC(F)(F)F)cc1)N[C@H]1CC[C@H](Oc2ccc(C(=O)O)cc2)CC1 | – | simulated gastric fluid | 15 min, pH 1, 37 °C, acidic | solubility | 0.0023 µg/mL (≈ 0.00525 µM) |
| N#Cc1ccc(C[C@@H](Nc2c(Nc3ccc(F)cc3)c(=O)c2=O)C(=O)N2CCc3ccccc32)cc1 | – | aqueous buffer | 2 h, pH 7.4, 37 °C | kinetic solubility | 11.8 µM (≈ 5.67 µg/mL) |
| Clc1ccc(Nc2ncnc3ccc(-c4cccc(N5CCOCC5)c4)cc23)cc1 | – | aqueous buffer | pH 7.4, 25 °C | thermodynamic solubility | < 0.4 µM |
| CCCCCCCCCCCCCCCC(=O)NCCOC(=O)C[C@@H](CN)CC(C)C | – | aqueous buffer | 12 h, pH 6.8, 37 °C | thermodynamic solubility | 3780 µg/mL |
| Cc1ccccc1CN1C(=O)C2=C(CCN(Cc3ccccc3)C2)N2CCN=C12 | shake flask | aqueous buffer | pH 6 | solubility | 260 µg/mL (≈ 673 µM) |
| Fc1ccccc1Nc1nc(-c2ccncc2)nc2c1CNCC2 | – | PBS | 24 h, pH 7.4 | kinetic solubility | > 250 µM |
| CCN(CC)CCNC(=O)c1cc(S(C)(=O)=O)ccc1OC | – | PBS | 2 h, pH 7.4, 25 °C | kinetic solubility | 394 µM (≈ 129 µg/mL) |
| CC[C@H](C)[C@H](NC(=O)[C@H](C)NC(=O)CNC(=O)[C@H](Cc1ccccc1)NC(=O)[C@H](CC(N)=O)NC(=O)[C@H](CC(N)=O)NC(=O)[C@H](CO)NC(=O)[C@H](CO)NC(=O)[C@H](Cc1c[nH]cn1)NC(=O)[C@@H](NC(=O)[C@H](CC(C)C)NC(=O)[C@H](Cc1ccccc1)NC(=O)[C@H](CC(N)=O)NC(=O)[C@H](C)NC(=O)[C@H](CC(C)C)NC(=O)[C@H](CCCNC(=N)N)NC(=O)[C@H](CCC(N)=O)NC(=O)[C@@H](NC(=O)[C@H](C)NC(=O)[C@@H]1CSSC[C@H](NC(=O)[C@@H](N)CCCCN)C(=O)N[C@@H](CC(N)=O)C(=O)N[C@@H]([C@@H](C)O)C(=O)N[C@@H](C)C(=O)N[C@@H]([C@@H](C)O)C(=O)N1)[C@@H](C)O)C(C)C)C(=O)N[C@@H](CC(C)C)C(=O)N[C@@H](CO)C(=O)N[C@@H](CO)C(=O)N[C@H](C(=O)N[C@@H](CC(N)=O)C(=O)N[C@H](C(=O)NCC(=O)N[C@@H](CO)C(=O)N[C@@H](CC(N)=O)C(=O)N[C@H](C(=O)N[C@@H](Cc1ccc(O)cc1)C(N)=O)[C@@H](C)O)C(C)C)[C@@H](C)O | – | PBS | 1 h, pH 7.4 | thermodynamic solubility | 37 µg/mL |
| O=C(N1CCCCC1)C12CC(c3ccccc3)(C1)C2 | – | PBS | 2 h, pH 7.4, 25 °C | kinetic solubility | 266 µM (≈ 67.9 µg/mL) |
| N#Cc1ccc(C[C@H](NC(=O)Nc2ccc(F)cc2)C(=O)N2CCc3ccccc32)cc1 | – | aqueous buffer | 2 h, pH 7.4, 37 °C | kinetic solubility | 10.5 µM (≈ 4.5 µg/mL) |
| CCCCCCCCCCCCCCCC(=O)NCCO | – | aqueous buffer | 12 h, pH 6.8, 37 °C | thermodynamic solubility | < 16 µg/mL |
| CN1CCN(c2cccc(-c3ccc4ncnc(Nc5ccc(Cl)c(C(F)(F)F)c5)c4c3)c2)CC1 | – | aqueous buffer | pH 7.4, 25 °C | thermodynamic solubility | < 1.4 µM |
| N#Cc1ccc(C[C@H](Nc2nnc(-c3ccc(F)cc3)o2)C(=O)N2CCc3ccccc32)cc1 | – | aqueous buffer | 2 h, pH 7.4, 37 °C | kinetic solubility | 4.8 µM (≈ 2.18 µg/mL) |
| FC(F)(F)c1cc(Nc2ncnc3ccc(-c4cccc(N5CCOCC5)c4)cc23)ccc1Cl | – | aqueous buffer | pH 7.4, 25 °C | thermodynamic solubility | < 0.7 µM |
| N#Cc1ccc(C[C@H](Nc2nnc(-c3ccc(Br)cc3)o2)C(=O)N2CCc3ccccc32)cc1 | – | aqueous buffer | 2 h, pH 7.4, 37 °C | kinetic solubility | 1.8 µM (≈ 0.926 µg/mL) |
